Results reported in ChEMBL document CHEMBL3739314, “Discovery of Nanomolar Dengue and West Nile Virus Protease Inhibitors Containing a 4-Benzyloxyphenylglycine Residue” (J Med Chem, 2015).

Key:
[1] = target: Prothrombin (Homo sapiens) (UniProt P00734); assay: Inhibition of thrombin (unknown origin) using Boc-Val-Pro-Arg-AMC as substrate at 25 uM preincubated with protein for 15 mins followed by substrate addition measured for 10 mins by continuous fluorimetric assay relative to control
[2] = Inhibition of West Nile virus NS2B-NS3 protease using 2-Abz-Gly-Leu-Lys-Arg-Gly-Gly-[…]-Tyr-NH2 as substrate preincubated with protein for 15 mins followed by substrate addition measured for 15 mins by FRET assay
Procedure, shortened: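 WNV NS2B-NS3 linked construct at 75 nM (40 nM in one case) in pH 9 Tris buffer, preincubated 15 min with eight inhibitor concentrations (ranges 0–1 up to 0–50 μM). Substrate was 50 μM, with FRET readout over 15 min. IC50 was fitted from triplicates.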

[3] = Inhibition of Dengue virus serotype-2 NS2B-NS3 protease using 2-Abz-Nle-Lys-Arg-Arg-Ser-(3-NO2)-Tyr-NH2 as substrate preincubated with protein for 15 mins followed by substrate addition measured for 15 mins by FRET assay; set-up: species or system dengue virus type 2
Procedure, shortened: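 DENV-2 NS2B-NS3 linked construct at 30 nM (15 nM in some cases), same pH 9 Tris buffer, 15 min preincubation and FRET read-out. Eight inhibitor concentrations spanned 0–1, 0–2, 0–6 or 0–50 μM, with substrate at 50 μM. IC50 was fitted from triplicates.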

West Nile virus = assay: Inhibition of West Nile virus NS2B-NS3 protease using 2-Abz-Gly-Leu-Lys-Arg-Gly-Gly-[…]-Tyr-NH2 as substrate at 50 uM preincubated with protein for 15 mins followed by substrate addition measured for 15 mins by FRET assay
Procedure, shortened: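 Linked WNV NS2B-NS3 protease (150 nM) was preincubated 15 min with inhibitor (50 μM final) in 50 mM Tris-HCl pH 9, 10% ethylene glycol, 0.0016% Brij 58. […] Percent inhibition was taken from the slope relative to the no-inhibitor control, in triplicate.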

inhibition [1] [%]	IC50 [2] [nM]	IC50 [3] [nM]	inhibition (West Nile virus) [%]	SMILES
< 30	486	143	102	N=C(N)NCCC[C@H](NC(=O)c1ccccc1)C(=O)N[C@@H](CCCCN)C(=O)N[C@@H](C(N)=O)c1ccc(OCc2ccc(Cl)cc2)cc1
< 30		505	96.6	N=C(N)NCCC[C@H](NC(=O)c1cc2ccsc2s1)C(=O)N[C@@H](CCCCN)C(=O)N[C@@H](C(N)=O)c1ccc(OCc2ccccc2)cc1
< 30		262	96.4	N=C(N)NCCC[C@H](NC(=O)c1cccnc1)C(=O)N[C@@H](CCCCN)C(=O)N[C@@H](C(N)=O)c1ccc(OCc2ccccc2)cc1
< 30	804	147	99	COc1cccc(COc2ccc([C@@H](NC(=O)[C@H](CCCCN)NC(=O)[C@H](CCCNC(=N)N)NC(=O)c3ccccc3)C(N)=O)cc2)c1
< 30		781	95.7	N=C(N)NCCC[C@H](NC(=O)C1CCCCC1)C(=O)N[C@@H](CCCCN)C(=O)N[C@@H](C(N)=O)c1ccc(OCc2ccccc2)cc1
< 30	507	479	98.1	N=C(N)NCCC[C@H](NC(=O)c1ccco1)C(=O)N[C@@H](CCCCN)C(=O)N[C@@H](C(N)=O)c1ccc(OCc2ccccc2)cc1
< 30	434	301	98.7	N=C(N)NCCC[C@H](NC(=O)c1ccccc1C(F)(F)F)C(=O)N[C@@H](CCCCN)C(=O)N[C@@H](C(N)=O)c1ccc(OCc2ccccc2)cc1
< 30		181	97	N=C(N)NCCC[C@H](NC(=O)c1ccccc1)C(=O)N[C@@H](CCCCN)C(=O)N[C@@H](C(N)=O)c1ccc(OCc2ccccc2C(F)(F)F)cc1
< 30	360	347	100	N=C(N)NCCC[C@H](NC(=O)c1ccc(-c2ccccc2)s1)C(=O)N[C@@H](CCCCN)C(=O)N[C@@H](C(N)=O)c1ccc(OCc2ccccc2)cc1
< 30		182	97.1	N=C(N)NCCC[C@H](NC(=O)c1ccccc1)C(=O)N[C@@H](CCCCN)C(=O)N[C@@H](C(N)=O)c1ccc(OCc2ccc(OC(F)(F)F)cc2)cc1
< 30	213	399	99.9	N#Cc1ccc(COc2ccc([C@@H](NC(=O)[C@H](CCCCN)NC(=O)[C@H](CCCNC(=N)N)NC(=O)c3ccccc3)C(N)=O)cc2)cc1
< 30		194	95.2	N=C(N)NCCC[C@H](NC(=O)c1sccc1Cl)C(=O)N[C@@H](CCCCN)C(=O)N[C@@H](C(N)=O)c1ccc(OCc2ccccc2)cc1
< 30		164	97.4	N=C(N)NCCC[C@H](NC(=O)c1cccc(C=O)c1)C(=O)N[C@@H](CCCCN)C(=O)N[C@@H](C(N)=O)c1ccc(OCc2ccccc2)cc1
< 30	508	486	98.8	N=C(N)NCCC[C@H](NC(=O)c1ccccc1)C(=O)N[C@@H](CCCCN)C(=O)N[C@@H](C(N)=O)c1ccc(OCC(=O)c2ccccc2)cc1
< 30	224	69	99.7	N=C(N)NCCC[C@H](NC(=O)c1ccccc1)C(=O)N[C@@H](CCCCN)C(=O)N[C@@H](C(N)=O)c1ccc(OCc2ccc(C(F)(F)F)cc2)cc1
< 30	430	375	100	N=C(N)NCCC[C@H](NC(=O)c1ccc(-c2cccs2)s1)C(=O)N[C@@H](CCCCN)C(=O)N[C@@H](C(N)=O)c1ccc(OCc2ccccc2)cc1
< 30		401	92.5	N=C(N)NCCC[C@H](NC(=O)c1cc2sccc2s1)C(=O)N[C@@H](CCCCN)C(=O)N[C@@H](C(N)=O)c1ccc(OCc2ccccc2)cc1
< 30	493	151	101	N=C(N)NCCC[C@H](NC(=O)c1ccccc1)C(=O)N[C@@H](CCCCN)C(=O)N[C@@H](C(N)=O)c1ccc(OCc2c(Cl)cccc2Cl)cc1
< 30	296	109	98	N=C(N)NCCC[C@H](NC(=O)c1cccs1)C(=O)N[C@@H](CCCCN)C(=O)N[C@@H](C(N)=O)c1ccc(OCc2ccccc2)cc1
< 30	1290	340	100	N=C(N)NCCC[C@H](NC(=O)c1ccccc1F)C(=O)N[C@@H](CCCCN)C(=O)N[C@@H](C(N)=O)c1ccc(OCc2ccccc2)cc1

inhibition [1] [%]	IC50 [2] [nM]	IC50 [3] [nM]	inhibition (West Nile virus) [%]	SMILES
< 30		322	94.3	N=C(N)NCCC[C@H](NC(=O)c1sccc1-n1cccc1)C(=O)N[C@@H](CCCCN)C(=O)N[C@@H](C(N)=O)c1ccc(OCc2ccccc2)cc1
< 30		906	87.4	N=C(N)NCCC[C@H](NC(=O)CCc1ccccc1)C(=O)N[C@@H](CCCCN)C(=O)N[C@@H](C(N)=O)c1ccc(OCc2ccccc2)cc1
< 30		701	96.3	N=C(N)NCCC[C@H](NC(=O)C1CCCC1)C(=O)N[C@@H](CCCCN)C(=O)N[C@@H](C(N)=O)c1ccc(OCc2ccccc2)cc1
< 30	308	236	99.2	N=C(N)NCCC[C@H](NC(=O)c1ccccc1)C(=O)N[C@@H](CCCCN)C(=O)N[C@@H](C(N)=O)c1ccc(OCc2ccc(Br)cc2)cc1
< 30	406	321	98.1	N=C(N)NCCC[C@H](NC(=O)c1ccccc1)C(=O)N[C@@H](CCCCN)C(=O)N[C@@H](C(N)=O)c1ccc(OCc2ccccc2Cl)cc1
< 30		466	95.5	N=C(N)NCCC[C@H](NC(=O)c1cccc(F)c1)C(=O)N[C@@H](CCCCN)C(=O)N[C@@H](C(N)=O)c1ccc(OCc2ccccc2)cc1
< 30	321	186	102	N=C(N)NCCC[C@H](NC(=O)c1ccccc1)C(=O)N[C@@H](CCCCN)C(=O)N[C@@H](C(N)=O)c1ccc(OCc2cccc(Cl)c2)cc1
< 30	615	177	97.8	N=C(N)NCCC[C@H](NC(=O)c1ccccc1)C(=O)N[C@@H](CCCCN)C(=O)N[C@@H](C(N)=O)c1ccc(OCc2ccc(Cl)c(Cl)c2)cc1
< 30		173	85.6	CC(C)(C)c1ccc(COc2ccc([C@@H](NC(=O)[C@H](CCCCN)NC(=O)[C@H](CCCNC(=N)N)NC(=O)c3ccccc3)C(N)=O)cc2)cc1
< 30		366	96.7	N=C(N)NCCC[C@H](NC(=O)c1ccccc1)C(=O)N[C@@H](CCCCN)C(=O)N[C@@H](C(N)=O)c1ccc(OCc2ccccc2Br)cc1
< 30		194	96.2	N=C(N)NCCC[C@H](NC(=O)c1scc2c1OCCO2)C(=O)N[C@@H](CCCCN)C(=O)N[C@@H](C(N)=O)c1ccc(OCc2ccccc2)cc1
< 30		232	83	N=C(N)NCCC[C@H](NC(=O)c1ccc(C=O)cc1)C(=O)N[C@@H](CCCCN)C(=O)N[C@@H](C(N)=O)c1ccc(OCc2ccccc2)cc1
< 30		1990	85.1	N=C(N)NCCC[C@H](NC(=O)c1ccccc1)C(=O)N[C@@H](CCCCN)C(=O)N[C@@H](C(N)=O)c1ccc(OCc2ccc(N)cc2)cc1
< 30		304	97.4	N=C(N)NCCC[C@H](NC(=O)c1cncs1)C(=O)N[C@@H](CCCCN)C(=O)N[C@@H](C(N)=O)c1ccc(OCc2ccccc2)cc1
< 30		192	92.6	N=C(N)NCCC[C@H](NC(=O)c1ccccc1)C(=O)N[C@@H](CCCCN)C(=O)N[C@@H](C(N)=O)c1ccc(OCc2ccc3ccccc3c2)cc1
< 30		1040	84.6	CC(=O)c1ccc(C(=O)N[C@@H](CCCNC(=N)N)C(=O)N[C@@H](CCCCN)C(=O)N[C@@H](C(N)=O)c2ccc(OCc3ccccc3)cc2)cc1
< 30		309	85.2	Cc1cccc(COc2ccc([C@@H](NC(=O)[C@H](CCCCN)NC(=O)[C@H](CCCNC(=N)N)NC(=O)c3ccccc3)C(N)=O)cc2)c1
< 30		639	92.9	N=C(N)NCCC[C@H](NC(=O)c1ccc(F)cc1)C(=O)N[C@@H](CCCCN)C(=O)N[C@@H](C(N)=O)c1ccc(OCc2ccccc2)cc1
< 30		364	92.6	Cc1ccc(C(=O)N[C@@H](CCCNC(=N)N)C(=O)N[C@@H](CCCCN)C(=O)N[C@@H](C(N)=O)c2ccc(OCc3ccccc3)cc2)s1
